Laboratory results from ChEMBL document CHEMBL1154693, “Discovery of trans-4-[1-[[2,5-Dichloro-4-(1-methyl-3-indolylcarboxamido)phenyl]acetyl]-(4S)-methoxy-(2S)-pyrrolidinylmethoxy]cyclohexanecarboxylic acid: an orally active, selective very late antigen-4 antagonist” (J Med Chem, 2009).

Assays:
[1] = Half life in Sprague-Dawley rat at 1 mg/kg, po; format: ADME, organism-based; parameters: dose 1 mg/kg, route oral; conditions: in vivo
Procedure, shortened: (§1)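 Male Sprague-Dawley rats (7 weeks), fasted 18 h, four per group. 1 mg/kg oral in 0.5% MC or iv in saline, each with 3 equiv NaOH. Plasma drawn at 0.08 (iv) or 0.25 (po), 0.5, 1, 2 and 6 h; LC/MS/MS quantitation, noncompartmental parameters.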

[2] = Clearance in Sprague-Dawley rat at 1 mg/kg, iv; format: ADME, organism-based; parameters: dose 1 mg/kg, route intravenous; conditions: in vivo; procedure, shortened: as §1
Integrin alpha-4/beta-1 [3] = target: T1, Integrin alpha-4/beta-1 (Homo sapiens, UniProt P05556+P13612); test: Inhibition of europium labeled human VCAM1/Fc chimera binding to human VLA-4 alpha-4-beta-1 expressed in Chinese hamster 4B4 cells by fluorimetric assay; format: cell-based
[4] = Volume of distribution at steady state in Beagle dog at 0.5 mg/kg, iv; format: ADME, organism-based, Canis lupus familiaris; parameters: dose 0.5 mg/kg, route intravenous; conditions: in vivo, read-out: Vdss
Procedure, shortened: (§2)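 Male beagle dogs (10-12 kg), fasted 18 h, three per group; cassette dosing 0.5 mg/kg in 0.5% MC with 3 equiv NaOH (po) or saline with 3 equiv NaOH (iv). Blood taken 0.08 (iv) or 0.25 (po) to 24 h, fed after 4 h; plasma assayed by LC/MS/MS, noncompartmental analysis.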

[5] = Volume of distribution at steady state in Sprague-Dawley rat at 1 mg/kg, iv; format: ADME, organism-based; parameters: dose 1 mg/kg, route intravenous; conditions: in vivo, read-out: Vdss; procedure, shortened: as §1
Mus musculus [6] = test: Antiinflammatory activity in Ascaris suum antigen-induced BALB/c AnNCrj mouse asthma model assessed as reduction of acetylcholine chloride-induced bronchial hyperesponsiveness at 12.5 mg/kg, bid administered 15 mins before and 8, 24 and 32 hrs after antigen challenge measured 48 hrs after antigen challenge; format: functional; parameters: scale not given: the % may be the effect or the level left
Procedure, shortened: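 Sensitized/challenged BALB/c AnNCrj mice (Ascaris suum, as in the eosinophil model) dosed po in 0.5% MC/0.03% Tween 80 at 15 min before and 8, 24, 32 h after challenge. At 48 h, pentobarbital-anesthetized, tracheotomized, ventilated mice given ACh injection; lung resistance increase measured.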

[7] = Cmax in Beagle dog at 0.5 mg/kg, po; format: ADME, organism-based, Canis lupus familiaris; parameters: dose 0.5 mg/kg, route oral; conditions: in vivo; procedure, shortened: as §2
[8] = AUC in Sprague-Dawley rat at 1 mg/kg, iv; format: ADME, organism-based; parameters: dose 1 mg/kg, route intravenous; conditions: plasma; procedure, shortened: as §1
[9] = Clearance in Beagle dog at 0.5 mg/kg, iv; format: ADME, organism-based, Canis lupus familiaris; parameters: dose 0.5 mg/kg, route intravenous; conditions: in vivo; procedure, shortened: as §2
[10] = Half life in Sprague-Dawley rat at 1 mg/kg, iv; format: ADME, organism-based; parameters: dose 1 mg/kg, route intravenous; conditions: in vivo; procedure, shortened: as §1
[11] = AUC in cynomolgus monkey at 0.5 mg/kg, iv; format: ADME, organism-based, Macaca fascicularis; parameters: dose 0.5 mg/kg, route intravenous; conditions: plasma
Procedure, shortened: (§3)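 Female cynomolgus monkeys (3.5-4 kg), fasted 18 h, three per group. Dose 0.5 mg/kg, oral as suspension in 0.5% MC or iv in saline with 3 equiv NaOH. Blood sampled from 0.08 (iv) or 0.25 (po) up to 24 h, food after 4 h; plasma LC/MS/MS, noncompartmental analysis.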

[12] = target: Intercellular adhesion molecule (ICAM-1), Integrin alpha-L/beta-2 (Homo sapiens) (UniProt P20701+P05362+P05107); test: Inhibition of europium labeled human ICAM1 binding to human integrin alphaLbeta2 receptor at 162 uM by protein/protein binding assay; format: protein-complex assay
Procedure, shortened: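 Membrane-bound human LFA-1 immobilized at 1 μg/mL overnight at 4 °C, then blocked with BSA. Compound added with 2 nM Eu-labeled human ICAM-1 D1D5-IgG in 5% DMSO and bound for 2 h at room temperature; plates washed and Eu fluorescence read by time-resolved fluorometry.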

[13] = Half life in Beagle dog at 0.5 mg/kg, po; format: ADME, organism-based, Canis lupus familiaris; parameters: dose 0.5 mg/kg, route oral; conditions: in vivo; procedure, shortened: as §2
[14] = Drug level in BALB/c mouse serum at 10 mg/kg, po after 15 mins; format: ADME, organism-based; parameters: dose 10 mg/kg, route oral; conditions: read-out: Drug uptake
Procedure, shortened: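 Serum (final 0.01-10%) assayed in the VLA-4/VCAM-1 binding assay, and concentration estimated from a calibration curve of compound spiked into untreated mouse serum.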

Mus musculus [15] = test: Toxicity in BALB/c AnNCrj mouse assessed as induction of hepatic injury at 50 mg/kg, iv for 2 days; format: organism-based; parameters: dose 50 mg/kg, route intravenous; conditions: in vivo, 48 h
Procedure, shortened: (§4)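 Mice dosed iv at 50 mg/kg or orally at 25 or 200 (mg/kg)/day for 2 days, then assessed for liver injury.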

Mus musculus [16] = test: Antiinflammatory activity in Ascaris suum antigen-induced BALB/c AnNCrj mouse asthma model assessed as inhibition of eosinophil infiltration in BAL fluid orally administered twice daily 15 mins before and 8, 24 and 32 hrs after antigen challenge measured 48 hrs after antigen challenge; format: functional, organism-based
Procedure, shortened: (§5)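 Female BALB/c AnNCrj mice given cyclophosphamide 150 mg/kg po (day 0), sensitized ip with Ascaris suum extract plus alum on days 2 and 14, challenged intratracheally day 22. Compound in 0.5% MC/0.03% Tween 80 po 15 min before and 8, 24, 32 h after challenge; BAL at 48 h, eosinophils from total count times Wright-stained differential.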

[17] = target: Integrin alpha-IIb/beta-3 (Homo sapiens) (UniProt P05106+P08514); test: Inhibition of integrin alpha2bbeta3 receptor dependent platelet aggregation at 16 uM
Procedure, shortened: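 Platelet-rich plasma prepared from citrated blood of two volunteers. Compound in DMSO preincubated with PRP for 2 min at 37 °C, then aggregation induced with collagen; aggregation rate followed for 10 min.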

[18] = Half life in cynomolgus monkey at 0.5 mg/kg, iv; format: ADME, organism-based, Macaca fascicularis; parameters: dose 0.5 mg/kg, route intravenous; conditions: in vivo; procedure, shortened: as §3
[19] = target: Integrin alpha-4/beta-7 (Homo sapiens) (UniProt P13612+P26010); test: Inhibition of MAdCAM1 binding to integrin alpha4beta7 receptor in human RPMI8866 cells at 16 uM by cell/protein binding assay; format: cell-based
Procedure, shortened: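 RPMI8866 human B cells (α4β7+, β1−) at 1.2 × 10⁶/well in HEPES buffer containing BSA, DTPA, Ca, Mg and Mn, mixed with compound (final 10 μg/mL to 1 ng/mL) and Eu-MAdCAM-1 (final 1 nM) for 1 h at room temperature. Free ligand removed by centrifugation and washing; time-resolved fluorescence measured.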

[20] = AUC in Beagle dog at 0.5 mg/kg, po; format: ADME, organism-based, Canis lupus familiaris; parameters: dose 0.5 mg/kg, route oral; conditions: plasma; procedure, shortened: as §2
[21] = Cmax in cynomolgus monkey at 0.5 mg/kg, po; format: ADME, organism-based, Macaca fascicularis; parameters: dose 0.5 mg/kg, route oral; conditions: in vivo; procedure, shortened: as §3
[22] = Oral bioavailability in cynomolgus monkey at 0.5 mg/kg, po; format: ADME, organism-based, Macaca fascicularis; conditions: in vivo; procedure, shortened: as §3
[23] = Oral bioavailability in Sprague-Dawley rat at 1 mg/kg, po; format: ADME, organism-based; conditions: in vivo; procedure, shortened: as §1
[24] = Cmax in Sprague-Dawley rat at 1 mg/kg, po; format: ADME, organism-based; parameters: dose 1 mg/kg, route oral; conditions: in vivo; procedure, shortened: as §1
[25] = AUC in Beagle dog at 0.5 mg/kg, iv; format: ADME, organism-based, Canis lupus familiaris; parameters: dose 0.5 mg/kg, route intravenous; conditions: plasma; procedure, shortened: as §2
[26] = Oral bioavailability in Beagle dog at 0.5 mg/kg, po; format: ADME, organism-based, Canis lupus familiaris; conditions: in vivo; procedure, shortened: as §2
Integrin alpha-4/beta-1 [27] = target: T1, Integrin alpha-4/beta-1; test: Inhibition of europium labeled human VCAM1/Fc chimera binding to human VLA-4 alpha-4-beta-1 expressed in Chinese hamster 4B4 cells in presence of 3% HSA by fluorimetric assay; format: cell-based
Procedure, shortened: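 CHO-K1 4B4 cells transfected with human α4 and β1, plated at 3 × 10⁵ cells/mL and cultured 2 days, washed with HEPES pH 7.5 buffer containing Ca, Mg, Mn. Compound plus Eu-labeled human VCAM-1/Fc (final 1 nM), with or without human serum albumin, 60 min at room temperature; washed, Eu time-resolved fluorescence read; duplicates.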

Mus musculus [28] = test: Antiinflammatory activity in Ascaris suum antigen-induced BALB/c AnNCrj mouse asthma model assessed as inhibition of eosinophil infiltration in BAL fluid at 5 mg.kg, po bid administered 15 mins before and 8, 24 and 32 hrs after antigen challenge measured 48 hrs after antigen challenge; format: functional; procedure, shortened: as §5
Cavia porcellus = test: Inhibition of acetylcholine chloride-induced bronchial hyperesponsiveness in ovalbumin challenged guinea pig asthma model administered orally 1 hr before and 2.5 hrs after antigen challenge; format: functional
Procedure, shortened: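 Hartley guinea pigs (n = 8/group) sensitized with 1% OVA aerosol 10 min/day for 8 days, challenged a week later with 2% OVA aerosol 5 min; metyrapone iv and pyrilamine ip pretreatment. Oral doses 0.8, 2, 5 or 12.5 mg/kg at 1 h before and 2.5 h after challenge. At 22-27.5 h, stepwise ACh aerosol (0.0625-2 mg/mL); PC100ACh from sRaw.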

[29] = Clearance in cynomolgus monkey at 0.5 mg/kg, iv; format: ADME, organism-based, Macaca fascicularis; parameters: dose 0.5 mg/kg, route intravenous; conditions: in vivo; procedure, shortened: as §3
Mus musculus [30] = test: Toxicity in BALB/c AnNCrj mouse assessed as induction of hepatic injury at 200 mg/kg, po for 2 days; format: organism-based; parameters: dose 200 mg/kg, route oral; conditions: in vivo, 48 h; procedure, shortened: as §4
[31] = Half life in Beagle dog at 0.5 mg/kg, iv; format: ADME, organism-based, Canis lupus familiaris; parameters: dose 0.5 mg/kg, route intravenous; conditions: in vivo; procedure, shortened: as §2
[32] = Half life in cynomolgus monkey at 0.5 mg/kg, po; format: ADME, organism-based, Macaca fascicularis; parameters: dose 0.5 mg/kg, route oral; conditions: in vivo; procedure, shortened: as §3
[33] = AUC in Sprague-Dawley rat at 1 mg/kg, po; format: ADME, organism-based; parameters: dose 1 mg/kg, route oral; conditions: plasma; procedure, shortened: as §1
[34] = Volume of distribution at steady state in cynomolgus monkey at 0.5 mg/kg, iv; format: ADME, organism-based, Macaca fascicularis; parameters: dose 0.5 mg/kg, route intravenous; conditions: in vivo, read-out: Vdss; procedure, shortened: as §3
[35] = AUC in cynomolgus monkey at 0.5 mg/kg, po; format: ADME, organism-based, Macaca fascicularis; parameters: dose 0.5 mg/kg, route oral; conditions: plasma; procedure, shortened: as §3

T1 sequence (P05556 whole entry): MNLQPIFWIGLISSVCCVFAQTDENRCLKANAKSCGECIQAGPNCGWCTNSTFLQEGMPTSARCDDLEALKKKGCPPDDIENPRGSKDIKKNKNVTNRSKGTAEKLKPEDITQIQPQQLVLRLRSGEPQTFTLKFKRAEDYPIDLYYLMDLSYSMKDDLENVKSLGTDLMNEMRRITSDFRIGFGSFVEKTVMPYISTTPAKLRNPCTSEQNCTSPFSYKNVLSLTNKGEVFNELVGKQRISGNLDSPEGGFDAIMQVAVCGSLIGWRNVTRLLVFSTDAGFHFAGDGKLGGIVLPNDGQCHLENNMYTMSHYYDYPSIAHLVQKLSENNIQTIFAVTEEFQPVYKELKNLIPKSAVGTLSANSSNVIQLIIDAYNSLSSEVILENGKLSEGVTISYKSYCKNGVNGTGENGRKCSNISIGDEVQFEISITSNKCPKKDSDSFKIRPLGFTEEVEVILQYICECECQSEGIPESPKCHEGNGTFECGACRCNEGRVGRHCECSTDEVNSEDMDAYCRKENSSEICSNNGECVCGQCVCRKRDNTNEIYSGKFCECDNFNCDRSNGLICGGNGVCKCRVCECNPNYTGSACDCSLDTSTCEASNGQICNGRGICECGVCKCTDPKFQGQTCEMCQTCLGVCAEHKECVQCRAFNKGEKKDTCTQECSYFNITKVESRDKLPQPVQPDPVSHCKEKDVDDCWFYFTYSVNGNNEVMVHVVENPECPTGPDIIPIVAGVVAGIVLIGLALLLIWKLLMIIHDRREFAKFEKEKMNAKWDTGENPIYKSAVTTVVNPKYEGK
T1 sequence (P13612 whole entry): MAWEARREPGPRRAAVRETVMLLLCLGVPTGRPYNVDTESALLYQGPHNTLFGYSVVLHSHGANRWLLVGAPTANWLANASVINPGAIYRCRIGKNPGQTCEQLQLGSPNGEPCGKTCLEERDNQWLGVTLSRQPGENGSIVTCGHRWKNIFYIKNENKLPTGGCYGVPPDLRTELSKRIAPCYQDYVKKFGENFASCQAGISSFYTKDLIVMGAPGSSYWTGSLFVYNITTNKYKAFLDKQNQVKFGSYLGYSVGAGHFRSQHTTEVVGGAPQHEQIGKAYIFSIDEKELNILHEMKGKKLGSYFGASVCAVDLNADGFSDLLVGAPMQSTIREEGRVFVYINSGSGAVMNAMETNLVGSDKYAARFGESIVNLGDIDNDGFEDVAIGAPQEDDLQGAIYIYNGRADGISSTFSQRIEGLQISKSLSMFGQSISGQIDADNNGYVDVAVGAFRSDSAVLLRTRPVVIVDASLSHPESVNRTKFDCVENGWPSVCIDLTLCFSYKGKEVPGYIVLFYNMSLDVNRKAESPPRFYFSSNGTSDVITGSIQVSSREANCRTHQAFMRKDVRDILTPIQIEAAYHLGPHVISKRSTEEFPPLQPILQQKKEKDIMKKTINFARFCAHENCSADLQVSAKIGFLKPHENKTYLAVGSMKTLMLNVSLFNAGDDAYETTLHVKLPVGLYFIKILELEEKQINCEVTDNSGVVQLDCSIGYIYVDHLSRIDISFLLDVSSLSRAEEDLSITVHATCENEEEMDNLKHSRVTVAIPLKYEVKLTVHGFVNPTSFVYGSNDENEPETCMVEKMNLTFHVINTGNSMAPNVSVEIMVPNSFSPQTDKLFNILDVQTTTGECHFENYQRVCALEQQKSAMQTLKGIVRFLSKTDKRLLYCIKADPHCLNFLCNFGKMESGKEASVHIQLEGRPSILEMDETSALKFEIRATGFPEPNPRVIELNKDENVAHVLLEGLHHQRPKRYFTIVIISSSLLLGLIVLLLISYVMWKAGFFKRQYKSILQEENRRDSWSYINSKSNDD

## CO[C@H]1C[C@@H](CO[C@H]2CC[C@H](C(=O)O)CC2)N(C(=O)Cc2cc(Cl)c(NC(=O)c3cn(C)c4ccccc34)cc2Cl)C1
[1]
  half-life: 1.5 h
[2]
  clearance: 19.3 mL/min/kg
Integrin alpha-4/beta-1 [3]
  IC50: 5.4 nM
[4]
  Vd: 0.164 L/kg
[5]
  Vd: 1.22 L/kg
Mus musculus [6]
  Activity: 83%
[7]
  Cmax: 1590 ng/mL
[8]
  AUC: 865 ng·h/mL
[9]
  clearance: 1.7 mL/min/kg
[10]
  half-life: 1 h
[11]
  AUC: 5140 ng·h/mL
[12]
  inhibition: 9%
[13]
  half-life: 2 h
[14]
  concentration at 0.25 h: 6150 ng/mL
Mus musculus [15]
  Activity: Non-toxic
Mus musculus [16]
  Activity: Dose-dependent effect
[17]
  inhibition: 10%
[18]
  half-life: 6.3 h
[19]
  inhibition: 41%
[20]
  AUC: 6090 ng·h/mL
[21]
  Cmax: 431 ng/mL
[22]
  bioavailability: 68%
[23]
  bioavailability: > 100%
[24]
  Cmax: 385 ng/mL
[25]
  AUC: 6710 ng·h/mL
[26]
  bioavailability: 91%
Integrin alpha-4/beta-1 [27]
  IC50: 93 nM
Mus musculus [28]
  inhibition (INH): 53%
Cavia porcellus
  Activity: Dose-dependent effect
Cavia porcellus; po, read-out: ID50 (the source's name)
  ED50: 3 mg/kg
[29]
  clearance: 1.8 mL/min/kg
Mus musculus [30]
  Activity: Non-toxic
[31]
  half-life: 2.1 h
[32]
  half-life: 5.5 h
[33]
  AUC: 975 ng·h/mL
[34]
  Vd: 0.223 L/kg
[35]
  AUC: 3480 ng·h/mL
